Experimental data of several laboratories.
Lines come from different studies, so protocols differ.

O=S(=O)(NNc1nnc(Cl)c2ccccc12)c1ccc(F)cc1 — viability (Vero; cell growth or viability, MTT; 62.5 µg/mL): 88.2%
CC(C)(C)c1ccc(O)c(CN(Cc2cc(C(C)(C)C)ccc2O)C2CCC(NC(N)=O)CC2)c1 (centres unmarked) — Cmax (male C57BL/6 mouse, plasma; intraperitoneal, 25 mg/kg, single dose): 3620 ng/mL
COc1cc(C(=O)NC2CCN(C)CC2)c(F)cc1Nc1ncc(C(F)(F)F)c(Oc2cccc3c2C(=O)N(C)C3)n1 — Vd/F (human, plasma; oral, 200 mg, multiple doses, once daily, patients): 290 L
Cn1cnc2c1c(=O)n(CC(=O)Nc1c(Cl)cccc1Cl)c(=O)n2C — viability (Vero; cell growth or viability, MTT; 500 µg/mL): 25.3%
CCOC(=O)C1CCCN1C(=O)c1ccc(NCc2cnc3nc(N)nc(N)c3n2)cc1 (centres unmarked) — inhibition (Cytochrome P450 1A2 (CYP1A2, Homo sapiens, UniProt P05177); enzyme activity, inhibitor, luciferase; 10 µM): -16%
Cc1cc(Nc2cc(N3CCN(C)CC3)nc(/C=C/c3ccccc3)n2)n[nH]1 — Vd/F (human, plasma; oral, 60 mg/m², patients): 1710 L
CCNc1nc(Nc2ccc(F)c(Cl)c2)c2ccccc2n1 — viability (Vero; cell growth or viability, MTT; 250 µg/mL): 20.6%
COC(=O)C1CCN(C(=O)c2ccc(NCc3cnc4nc(N)nc(N)c4n3)cn2)CC1 — inhibition (Cytochrome P450 3A4 (CYP3A4, Homo sapiens, UniProt P08684); enzyme activity, inhibitor, luciferase; 10 µM): -7.93%
